Test results as given in ChEMBL document CHEMBL4428057, “Discovery, Synthesis, and Evaluation of 2,4-Diaminoquinazolines as a Novel Class of Pancreatic β-Cell-Protective Agents against Endoplasmic Reticulum (ER) Stress” (J Med Chem, 2016).
The source made the active and inactive calls. The rule behind the calls is not given here.

How the values were obtained:
INS1 [1] = test: Protection against tunicamycin induced endoplasmic reticulum stress in rat INS-1 cells assessed as increase in cell viability at 2.5 to 20 uM after 72 hrs by MTT assay; format: functional, cell-based
Method in brief: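 INS-1 cells at 3×10^3/well in 384-well plates treated with Tm 0.1 µg/mL ± compound or DMSO for 72 h. MTT reagent for 3 h at 37 °C, crystal-dissolving solution for 4 h, absorbance at 570 nm. Means of 3 replicate wells, representative of 3 experiments, SD.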

INS1 [2] = test: Protection against BFA induced endoplasmic reticulum stress in rat INS-1 cells assessed as increase in cell viability at 20 uM after 72 hrs by CellTiter-Glo assay; format: functional, cell-based
Method in brief: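 INS-1 cells at 3×10^3/well (384-well) treated with brefeldin A 0.2 µg/mL ± compound 20 µM or DMSO for 72 h. Viability read as intracellular ATP by CellTiter-Glo luminescence. Means of 3 replicate wells, representative of 3 independent experiments; SD.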

INS1 [3] = test: Reversal of tunicamycin induced caspase-3 cleavage in rat INS-1 cells at 20 uM after 2 to 24 hrs by Western blot analysis; format: functional, cell-based
Method in brief: (§1)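 Western blots of INS-1 cells (8×10^5/60-mm dish) treated with Tm 0.1 µg/mL ± compound 20 µM or DMSO for the indicated times. Lysates with EDTA and phosphatase inhibitors; 20 µg protein on 7% SDS-PAGE, PVDF. Primary antibodies at 1:1000 against ATF4, CHOP, cleaved caspase 3 or PARP; α-tubulin loading control; HRP secondaries. Representative of 3 experiments.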

[4] = target: T1, Cyclic AMP-dependent transcription factor ATF-6 alpha (Rattus norvegicus) (UniProt G3V909); test: Inhibition of ATF6 in rat INS-1 cells assessed as suppression of tunicamycin induced GRP94 mRNA levels at 20 uM after 4 to 24 hrs by qRT-PCR method; format: cell-based
T1 sequence (whole entry): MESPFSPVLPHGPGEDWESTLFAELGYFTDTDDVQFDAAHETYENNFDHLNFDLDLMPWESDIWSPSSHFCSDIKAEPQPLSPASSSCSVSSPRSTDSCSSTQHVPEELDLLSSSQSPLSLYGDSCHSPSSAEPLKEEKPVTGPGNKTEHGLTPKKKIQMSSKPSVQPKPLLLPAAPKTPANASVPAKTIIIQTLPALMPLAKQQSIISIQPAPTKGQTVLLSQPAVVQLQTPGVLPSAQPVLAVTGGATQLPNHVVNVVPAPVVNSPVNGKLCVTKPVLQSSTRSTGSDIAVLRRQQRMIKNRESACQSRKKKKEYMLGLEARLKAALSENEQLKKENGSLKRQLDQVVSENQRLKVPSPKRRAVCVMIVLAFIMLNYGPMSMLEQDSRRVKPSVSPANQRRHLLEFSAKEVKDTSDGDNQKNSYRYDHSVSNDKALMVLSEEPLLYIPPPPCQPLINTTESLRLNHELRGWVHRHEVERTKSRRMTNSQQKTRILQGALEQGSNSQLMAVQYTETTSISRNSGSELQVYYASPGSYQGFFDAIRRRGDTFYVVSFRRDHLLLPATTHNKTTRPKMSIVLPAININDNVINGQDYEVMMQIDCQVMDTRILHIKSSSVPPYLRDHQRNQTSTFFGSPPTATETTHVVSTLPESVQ
Method in brief: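 INS-1 cells seeded at 4×10^5/well in 6-well plates, given Tm 0.1 µg/mL ± compound 20 µM or DMSO for the indicated times. Bip or GRP94 mRNA measured by qRT-PCR, expressed as fold-increase over untreated control. Means of 3 replicate wells, representative of 3 independent experiments.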

INS1 [5] = test: Protection against tunicamycin induced endoplasmic reticulum stress in rat INS-1 cells assessed as increase in cell viability at 5 uM after 72 hrs by CellTiter-Glo assay; format: functional, cell-based
INS1 [6] = test: Protection against tunicamycin induced endoplasmic reticulum stress in rat INS-1 cells assessed as increase in cell viability after 3 days by CellTiter-Glo assay relative to control; format: functional
Method in brief: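 INS-1 cells at 3×10^3/well (384-well) co-treated with Tm 0.1 µg/mL and compound for 72 h; CellTiter-Glo ATP luminescence. Activity is % rescue, with Tm alone = 0% and DMSO without Tm = 100%. EC50 from ten 2-fold serial dilutions by curve fit; triplicate.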

[7] = target: T2, Eukaryotic translation initiation factor 2-alpha kinase 3 (Rattus norvegicus) (UniProt Q9Z1Z1); test: Inhibition of PERK pathway in rat INS-1 cells assessed as reduction in tunicamycin induced ATF4 protein levels at 20 uM after 2 to 24 hrs by Western blot analysis; format: cell-based; method in brief: as §1
T2 sequence (whole entry): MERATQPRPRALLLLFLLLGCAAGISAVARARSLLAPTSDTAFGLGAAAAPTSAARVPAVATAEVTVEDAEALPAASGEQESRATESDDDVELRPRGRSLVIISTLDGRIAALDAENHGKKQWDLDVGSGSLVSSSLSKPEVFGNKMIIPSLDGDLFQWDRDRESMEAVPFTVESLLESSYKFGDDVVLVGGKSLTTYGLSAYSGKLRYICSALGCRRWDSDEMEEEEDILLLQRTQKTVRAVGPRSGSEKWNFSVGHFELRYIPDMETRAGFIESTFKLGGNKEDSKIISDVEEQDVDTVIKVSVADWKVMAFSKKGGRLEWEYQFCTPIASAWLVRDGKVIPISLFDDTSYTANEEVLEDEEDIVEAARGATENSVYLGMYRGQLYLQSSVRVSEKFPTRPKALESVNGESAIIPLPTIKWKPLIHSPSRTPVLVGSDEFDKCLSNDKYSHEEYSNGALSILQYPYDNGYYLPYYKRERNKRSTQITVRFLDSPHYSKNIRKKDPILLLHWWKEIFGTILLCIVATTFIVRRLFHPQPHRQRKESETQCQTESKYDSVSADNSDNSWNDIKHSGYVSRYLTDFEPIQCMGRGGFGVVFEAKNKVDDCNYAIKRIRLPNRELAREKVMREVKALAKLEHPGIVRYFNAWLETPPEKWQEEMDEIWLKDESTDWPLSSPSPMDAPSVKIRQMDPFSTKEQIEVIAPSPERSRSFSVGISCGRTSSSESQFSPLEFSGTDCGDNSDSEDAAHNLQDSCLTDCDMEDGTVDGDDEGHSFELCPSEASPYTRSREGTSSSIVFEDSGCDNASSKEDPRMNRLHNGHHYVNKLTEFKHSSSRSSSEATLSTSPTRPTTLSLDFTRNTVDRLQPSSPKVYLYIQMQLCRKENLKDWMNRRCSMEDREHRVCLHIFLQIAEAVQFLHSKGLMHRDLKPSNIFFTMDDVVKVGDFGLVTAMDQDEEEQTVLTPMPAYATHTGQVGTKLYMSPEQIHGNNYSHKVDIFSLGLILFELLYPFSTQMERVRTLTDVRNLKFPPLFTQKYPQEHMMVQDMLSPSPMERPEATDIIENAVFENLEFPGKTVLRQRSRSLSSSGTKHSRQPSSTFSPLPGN

inhibition [4]: Active
inhibition [7]: Active
SMILES: COc1ccc(CNc2nc(N3CCCCC3CO)nc3ccccc23)cc1 (racemic)
Activity (INS1 [1]): Active
Activity (INS1 [2]): Active
Activity (INS1 [3]): Active
Activity (INS1 [5]): Active
%max (INS1 [6]): 80.4%
